Calls of active or inactive are those of the source. No cut-off for these calls is given here.
Tests used:
[1] = tested on: MDA-MB-435; assay: Cytotoxicity against human MDA-MB-435 cells after 3 days by MTT assay; format: functional, cell-based
[2] = tested on: LoVo; assay: Cytotoxicity against human LoVo cells after 3 days by MTT assay; format: functional, cell-based
[3] = tested on: A549; assay: Cytotoxicity against human A549 cells after 3 days by MTT assay; format: functional, cell-based
[4] = target: T1, DNA topoisomerase 1 (Homo sapiens) (UniProt P11387); assay: Inhibition of DNA topoisomerase 1-mediated supercoiled Escherichia coli pBR322 DNA relaxation at 100 uM by UV transilluminator analysis; settings: 500 uM; in the assay text read “500 uM” for “100 uM”
T1 sequence (whole entry): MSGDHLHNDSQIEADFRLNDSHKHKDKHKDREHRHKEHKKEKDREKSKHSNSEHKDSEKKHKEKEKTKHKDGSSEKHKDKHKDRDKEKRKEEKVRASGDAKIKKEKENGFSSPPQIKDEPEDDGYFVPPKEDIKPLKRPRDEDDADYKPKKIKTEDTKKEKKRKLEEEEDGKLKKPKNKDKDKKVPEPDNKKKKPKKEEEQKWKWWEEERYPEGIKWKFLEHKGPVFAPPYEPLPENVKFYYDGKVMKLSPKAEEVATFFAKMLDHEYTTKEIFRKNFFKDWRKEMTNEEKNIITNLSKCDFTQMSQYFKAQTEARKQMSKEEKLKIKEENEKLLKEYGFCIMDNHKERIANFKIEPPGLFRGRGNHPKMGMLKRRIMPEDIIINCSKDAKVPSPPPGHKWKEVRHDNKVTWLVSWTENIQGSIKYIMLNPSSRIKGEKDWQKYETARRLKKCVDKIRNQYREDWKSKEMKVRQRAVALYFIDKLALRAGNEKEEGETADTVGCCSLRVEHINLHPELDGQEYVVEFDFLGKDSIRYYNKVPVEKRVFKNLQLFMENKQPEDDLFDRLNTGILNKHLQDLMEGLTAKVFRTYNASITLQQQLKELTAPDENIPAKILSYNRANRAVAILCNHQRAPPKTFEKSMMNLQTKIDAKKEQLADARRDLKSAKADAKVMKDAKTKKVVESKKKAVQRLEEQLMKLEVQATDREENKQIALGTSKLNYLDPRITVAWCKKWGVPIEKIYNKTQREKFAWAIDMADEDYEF
Summary of the method: (§1)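 Purified topoisomerase I was incubated with supercoiled DNA, and inhibition of relaxation by the enzyme was scored. Compounds were tested at concentrations ranging from 1 to 500 μM; an initial screen was run at 500 μM and active compounds were retested at lower concentrations.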

[5] = tested on: HCT-116; assay: Cytotoxicity against human HCT116 cells after 3 days by MTT assay; format: functional, cell-based; settings: HCT-116, 72 h
[6] = target: T1, DNA topoisomerase 1 (Homo sapiens); assay: Inhibition of DNA topoisomerase 1-mediated supercoiled Escherichia coli pBR322 DNA relaxation by UV transilluminator analysis; summary of the method: as §1
[7] = target: T1, DNA topoisomerase 1 (Homo sapiens); assay: Inhibition of DNA topoisomerase 1-mediated supercoiled Escherichia coli pBR322 DNA relaxation at 10 uM by UV transilluminator analysis; summary of the method: as §1
[8] = target: T1, DNA topoisomerase 1 (Homo sapiens); assay: Inhibition of DNA topoisomerase 1-mediated supercoiled Escherichia coli pBR322 DNA relaxation at 1 to 50 uM by UV transilluminator analysis; summary of the method: as §1
[9] = Homo sapiens, LoVo, 72 h, read-out: IC50
[10] = Homo sapiens, MDA-MB-435, 72 h, read-out: IC50
[11] = Homo sapiens, A549, 72 h, read-out: IC50

| Structure (SMILES) | IC50 ([1]; mda-mb-435) | IC50 ([2]; lovo) | IC50 ([3]; a549) | IC50 [2, 9] | IC50 [1, 10] | IC50 [3, 11] | also measured |
| --- | --- | --- | --- | --- | --- | --- | --- |
| O=C(NCCO)c1ccc2nc3c4ccccc4c4ccccc4c3nc2c1 | Not Active | Not Active | Not Active | – | – | – | – |
| CN1c2ccccc2C(=O)N2CCc3c(n(Cc4ccc(Cl)cc4Cl)c4ccccc34)C21 (stereo not drawn) | Not Active | Not Active | Not Active | – | – | – | – |
| c1ccc2c(OCc3nc4c5c6c(sc5ncn4n3)CCCCC6)cccc2c1 | Not Active | Not Active | Not Active | – | – | – | – |
| c1ccc(Cn2c(-c3ccccc3)c(-c3ccccc3)c3c2ncn2nc(-c4cccnc4)nc32)cc1 | Not Active | – | Not Active | 180 µM | – | – | – |
| Nc1ccccc1Sc1ccc2c(=O)n3c4ccccc4nc3c3cccc1c23 | Not Active | Not Active | Not Active | – | – | – | inhibition [4]: Active |
| CN1c2ccccc2C(=O)N2CCc3c(n(C(=O)c4ccccc4)c4ccccc34)C21 (stereo not drawn) | – | – | – | 15 µM | 0.047 µM | 10 µM | – |
| CN1c2ccccc2C(=O)N2CCc3c(n(C(=O)c4ccc(Cl)cc4)c4ccccc34)C21 (stereo not drawn) | – | – | – | – | 0.049 µM | 0.86 µM | inhibition [4]: Active; IC50 [5]: 2.6 µM |
| Cc1ccc(S(=O)(=O)c2cc3c(c4nsnc24)C(=O)c2ccccc2C3=O)cc1 | – | – | – | 43 µM | 25 µM | 0.5 µM | inhibition [4]: Active; inhibition [6]: Dose-dependent effect; inhibition [7]: Active |
| CCn1c2c(c3ccccc31)CCN1C(=O)c3ccccc3N(C)C21 (stereo not drawn) | Not Active | Not Active | Not Active | – | – | – | – |
| COCCOC(=O)c1sc2nc3c4ccccc4c(-c4ccc(C)c(C)c4)nn3c(=O)c2c1C | Not Active | – | Not Active | 45 µM | – | – | – |
| COc1ccc(C(=O)n2c3c(c4ccccc42)CCN2C(=O)c4ccccc4N(C)C32)cc1 (stereo not drawn) | Not Active | – | – | – | – | 74 µM | IC50 [5]: 45 µM |
| CN1c2ccccc2C(=O)N2CCc3c(n(CC(=O)O)c4ccccc34)C21 (stereo not drawn) | – | – | – | 130 µM | 13 µM | 72 µM | – |
| O=S(=O)(c1ccccc1)c1cc2c(O)c3c(ccc4cccnc43)c(O)c2c2ncccc12 | Not Active | Not Active | – | – | – | 120 µM | – |
| CC1CCc2c(sc3nc4c5ccccc5c(-c5ccccc5)nn4c(=O)c23)C1 (stereo not drawn) | Not Active | Not Active | Not Active | – | – | – | – |
| CN1c2ccccc2C(=O)N2CCc3c(n(Cc4ccccc4Cl)c4ccccc34)C21 (stereo not drawn) | – | – | – | 74 µM | 42 µM | 29 µM | – |
| C=CCN1C(=O)/C(=C2\S/C(=N\c3ccccc3)N(c3ccccc3)C2=O)c2ccccc21 | Not Active | Not Active | Not Active | – | – | – | – |
| COc1ccc(-c2nc3c4c(-c5ccccc5)c(-c5ccccc5)oc4ncn3n2)cc1OC | Not Active | – | Not Active | 75 µM | – | – | – |
| CN1c2ccccc2C(=O)N2CCc3c(n(C(=O)c4ccccc4F)c4ccccc34)C21 (stereo not drawn) | Not Active | – | – | – | – | 35 µM | IC50 [5]: 89 µM |
| Cn1c(=O)n(C)c2cc3c(cc21)nc1c2cccc4c(Br)ccc(c(=O)n31)c42 | Not Active | Not Active | Not Active | – | – | – | – |
| CN1c2ccccc2C(=O)N2CCc3c(n(C(=O)c4ccc(Cl)cc4Cl)c4ccccc34)C21 (stereo not drawn) | – | – | – | – | 0.39 µM | 5.3 µM | IC50 [5]: 3.8 µM |
| CCOC(=O)Cn1c2c(c3ccccc31)CCN1C(=O)c3ccccc3N(C)C21 (stereo not drawn) | – | Not Active | Not Active | – | 150 µM | – | – |
| CN1c2ccccc2C(=O)N2CCc3c(n(Cc4cccc(Cl)c4)c4ccccc34)C21 (stereo not drawn) | Not Active | Not Active | Not Active | – | – | – | – |
| O=c1c2ccccc2nc2c3ccccc3c(Sc3nnc4ccccn34)nn12 | Not Active | Not Active | Not Active | – | – | – | – |

| Structure (SMILES) | IC50 ([1]; mda-mb-435) | IC50 ([2]; lovo) | IC50 ([3]; a549) | IC50 [2, 9] | IC50 [1, 10] | IC50 [3, 11] | also measured |
| --- | --- | --- | --- | --- | --- | --- | --- |
| Cc1cc2nc3s/c(=C4\C(=O)N(CC(=O)O)c5ccccc54)c(=O)n3c2cc1C | – | – | Not Active | 240 µM | 170 µM | – | inhibition [4]: Active; inhibition [8]: Active |
| CN1c2ccccc2C(=O)N2CCc3c(n(C(=O)c4ccc([N+](=O)[O-])cc4)c4ccccc34)C21 (stereo not drawn) | – | – | – | – | 0.55 µM | 2.8 µM | IC50 [5]: 4.1 µM |
| CN1c2ccccc2C(=O)N2CCc3c(n(C(=O)c4ccc(F)cc4)c4ccccc34)C21 (stereo not drawn) | – | – | – | – | 0.13 µM | 4.3 µM | IC50 [5]: 5.1 µM |
| CCc1c2c(nc3ccc(OC(=O)N4CCC(N5CCCCC5)CC4)cc13)-c1cc3c(c(=O)n1C2)COC(=O)[C@]3(O)CC [IRINOTECAN] | – | – | – | 8.8 µM | 17 µM | 6.4 µM | – |
| COc1ccc(Cn2c3c(c4ccccc42)CCN2C(=O)c4ccccc4N(C)C32)cc1 (stereo not drawn) | Not Active | Not Active | Not Active | – | – | – | – |
| CC[C@@]1(O)C(=O)OCc2c1cc1n(c2=O)Cc2cc3ccccc3nc2-1 [CAMPTOTHECIN] | – | – | – | 3.1 µM | 0.71 µM | 0.057 µM | – |
| CCOC(=O)n1c2c(c3ccccc31)CCN1C(=O)c3ccccc3N(C)C21 (stereo not drawn) | – | – | – | 95 µM | 9.4 µM | 130 µM | – |
| CN1c2ccccc2C(=O)N2CCc3c(n(CC#N)c4ccccc34)C21 (stereo not drawn) | – | Not Active | – | – | 200 µM | 220 µM | – |
| COC(=O)c1cc(OCc2cccc(C(F)(F)F)c2)c2c(c1)Oc1nc3ccccc3nc1O2 | Not Active | Not Active | Not Active | – | – | – | – |
| CCCNC(=O)Cn1c2ccccc2[n+]2nc3c(cc12)-c1cccc2cccc-3c12 | – | – | – | 26 µM | 77 µM | 37 µM | inhibition [4]: Active; inhibition [8]: Active |
| CCOC(=O)C1=C(C)N=c2s/c(=C3\C(=O)N(CC)c4ccccc43)c(=O)n2C1/C=C/c1ccccc1 (stereo not drawn) | Not Active | Not Active | Not Active | – | – | – | – |
| Cc1cccc2c1nc1c3ccc4c5c(ccc(c(=O)n21)c53)C(=O)NC4=O | Not Active | Not Active | Not Active | – | – | – | – |
| Cc1ccc(-c2csc3nc4c5ccccc5c(Cl)nn4c(=O)c23)cc1C | Not Active | – | Not Active | 190 µM | – | – | inhibition [4]: Active |
| CN1c2ccccc2C(=O)N2CCc3c(n(C(=O)c4ccccc4Cl)c4ccccc34)C21 (stereo not drawn) | – | – | – | – | 0.18 µM | 14 µM | IC50 [5]: 4.7 µM |
| Cc1ccccc1C(=O)n1c2c(c3ccccc31)CCN1C(=O)c3ccccc3N(C)C21 (stereo not drawn) | – | – | – | – | 0.15 µM | 4.2 µM | IC50 [5]: 3.9 µM |
| CCOC(=O)C1=C(C)N=c2s/c(=C3\C(=O)N(CC)c4ccccc43)c(=O)n2C1c1ccccc1 (stereo not drawn) | Not Active | Not Active | Not Active | – | – | – | – |
| CCCCCCn1c2c(c3ccccc31)CCN1C(=O)c3ccccc3N(C)C21 (stereo not drawn) | – | – | – | 59 µM | 110 µM | 120 µM | – |
| CN1c2ccccc2C(=O)N2CCc3c(n(C(=O)c4cccc(Cl)c4)c4ccccc34)C21 (stereo not drawn) | – | – | – | – | 0.051 µM | 2.9 µM | IC50 [5]: 3.3 µM |
| Cc1ccc(C(=O)n2c3c(c4ccccc42)CCN2C(=O)c4ccccc4N(C)C32)cc1 (stereo not drawn) | – | – | – | – | 0.038 µM | 3 µM | IC50 [5]: 4.3 µM |
| CCCCCN1C(=O)/C(=c2\sc3nc4ccccc4n3c2=O)c2ccccc21 | Not Active | Not Active | Not Active | – | – | – | – |
| CN1c2ccccc2C(=O)N2CCc3c(n(Cc4ccccc4)c4ccccc34)C21 (stereo not drawn) | – | – | – | 67 µM | 110 µM | 55 µM | – |
| CCCn1c2c(c3ccccc31)CCN1C(=O)c3ccccc3N(C)C21 (stereo not drawn) | Not Active | Not Active | Not Active | – | – | – | – |
| CC(C)n1c2c(c3ccccc31)CCN1C(=O)c3ccccc3N(C)C21 (stereo not drawn) | Not Active | Not Active | Not Active | – | – | – | – |
